According to ChEMBL document CHEMBL1123129, “Hypolipidemic activity of indan-1,3-dione derivatives in rodents” (J Med Chem, 1985):

Tests used:
Rattus norvegicus [1] = test: Compound was evaluated for the hypolipidemic activity at 20 mg/kg per day orally for 14 days against neutral lipids in rat lipoprotein chylomicron; format: functional; conditions: route oral
Method in brief: (§1)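 Male Sprague–Dawley rats (~300 g) were dosed orally each day. Blood was drawn from the abdominal vein. Lipoprotein fractions (chylomicron, VLDL, LDL, HDL) were separated by the Hatch–Lees and Havel methods. Each fraction was assayed for cholesterol, triglyceride (enzymatic kit), neutral lipids, phospholipids and Lowry protein. Values are % of 1% CMC vehicle control, N = 6.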

[2] = target: T1, ATP-citrate synthase (Mus musculus) (UniProt Q91V92); test: In Vivo effect for the hypolipidemic activity on ATP-Citrate Lyase in CF1 mice after 16 days of oral administration at a dose of 20 mg/kg; format: organism-based; set-up: dose 20 mg/kg
T1 sequence (whole entry): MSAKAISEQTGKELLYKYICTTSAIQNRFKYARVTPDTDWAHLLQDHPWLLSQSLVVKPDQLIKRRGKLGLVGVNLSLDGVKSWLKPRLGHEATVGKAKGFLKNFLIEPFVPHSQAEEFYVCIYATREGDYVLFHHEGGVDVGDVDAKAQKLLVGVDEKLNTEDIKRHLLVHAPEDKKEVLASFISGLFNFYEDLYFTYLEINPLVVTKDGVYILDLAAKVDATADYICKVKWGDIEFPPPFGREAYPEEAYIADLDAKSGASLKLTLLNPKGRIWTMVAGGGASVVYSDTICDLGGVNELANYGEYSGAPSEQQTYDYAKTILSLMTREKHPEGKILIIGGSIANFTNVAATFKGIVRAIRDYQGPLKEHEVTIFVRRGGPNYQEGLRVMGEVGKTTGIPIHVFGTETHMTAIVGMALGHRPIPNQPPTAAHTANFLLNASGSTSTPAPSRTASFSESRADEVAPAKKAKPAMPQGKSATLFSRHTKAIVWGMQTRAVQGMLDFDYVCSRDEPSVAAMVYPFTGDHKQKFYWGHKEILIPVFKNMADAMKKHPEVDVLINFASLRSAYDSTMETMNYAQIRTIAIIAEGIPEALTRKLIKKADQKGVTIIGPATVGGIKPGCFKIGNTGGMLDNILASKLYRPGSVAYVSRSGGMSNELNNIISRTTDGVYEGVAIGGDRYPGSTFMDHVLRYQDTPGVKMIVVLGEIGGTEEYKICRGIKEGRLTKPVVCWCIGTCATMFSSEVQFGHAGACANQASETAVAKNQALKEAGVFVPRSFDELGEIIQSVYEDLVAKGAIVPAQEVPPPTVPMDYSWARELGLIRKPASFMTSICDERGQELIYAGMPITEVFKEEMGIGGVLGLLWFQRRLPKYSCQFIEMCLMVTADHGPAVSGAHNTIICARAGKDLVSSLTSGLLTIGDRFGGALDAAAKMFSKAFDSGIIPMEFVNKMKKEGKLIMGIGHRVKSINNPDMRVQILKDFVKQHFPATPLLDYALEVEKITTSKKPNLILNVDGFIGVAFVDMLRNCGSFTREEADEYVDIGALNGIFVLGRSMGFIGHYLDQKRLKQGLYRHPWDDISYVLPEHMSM
Method in brief: (§2)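 CF1 male mice are dosed orally at 10–60 mg/kg per day for 16 days, with 1% CMC as the control vehicle. Liver is homogenized at 10% in 0.25 M sucrose + 0.001 M EDTA, pH 7.2. Enzymes are assayed by literature methods, with Lowry protein. Activity is given as % of control (X ± SD, N = 6), with p from Student's t test.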

[3] = target: T2, 3-hydroxy-3-methylglutaryl-coenzyme A reductase (Mus musculus) (UniProt Q01237); test: In Vivo effect for the hypolipidemic activity on HMG-CoA reductase in CF1 mice after 16 days of oral administration at a dose of 10 mg/kg; format: organism-based; set-up: dose 10 mg/kg; method in brief: as §2
T2 sequence (whole entry): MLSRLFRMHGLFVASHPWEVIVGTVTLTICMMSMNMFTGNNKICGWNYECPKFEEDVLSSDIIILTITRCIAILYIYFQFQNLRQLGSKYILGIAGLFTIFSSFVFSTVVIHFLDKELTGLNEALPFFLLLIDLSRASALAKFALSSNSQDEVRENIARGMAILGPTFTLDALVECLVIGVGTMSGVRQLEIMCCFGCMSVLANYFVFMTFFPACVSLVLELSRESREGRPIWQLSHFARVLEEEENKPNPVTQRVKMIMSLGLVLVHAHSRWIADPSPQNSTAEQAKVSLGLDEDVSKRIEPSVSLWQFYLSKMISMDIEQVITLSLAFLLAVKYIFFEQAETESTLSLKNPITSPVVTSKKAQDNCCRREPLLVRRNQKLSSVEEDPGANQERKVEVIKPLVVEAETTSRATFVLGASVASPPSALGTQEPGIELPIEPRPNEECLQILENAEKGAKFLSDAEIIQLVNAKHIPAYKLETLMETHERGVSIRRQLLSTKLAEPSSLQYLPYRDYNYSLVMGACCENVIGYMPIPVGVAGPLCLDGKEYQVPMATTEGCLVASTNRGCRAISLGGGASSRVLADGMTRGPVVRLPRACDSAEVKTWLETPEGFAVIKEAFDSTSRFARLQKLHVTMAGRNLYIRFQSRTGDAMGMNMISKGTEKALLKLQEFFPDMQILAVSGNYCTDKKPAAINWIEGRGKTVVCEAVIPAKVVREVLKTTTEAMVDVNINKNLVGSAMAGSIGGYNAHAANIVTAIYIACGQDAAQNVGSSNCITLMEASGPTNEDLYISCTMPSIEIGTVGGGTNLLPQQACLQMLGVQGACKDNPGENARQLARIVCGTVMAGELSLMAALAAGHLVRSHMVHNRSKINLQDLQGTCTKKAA

Rattus norvegicus [4] = test: Compound was evaluated for the hypolipidemic activity at 20 mg/kg per day orally for 14 days on triglycerides content in rat liver; format: functional; conditions: route oral
Method in brief: (§3)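 Male Sprague–Dawley rats were dosed orally for 14 days. Liver, small intestine and a 24-h fecal collection were lipid-extracted. Extracts were assayed for cholesterol (modified Liebermann–Burchard), triglyceride (enzymatic kit), neutral lipids, phospholipids and protein. Values are % of 1% CMC vehicle control, mean ± SD, N = 6.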

Mus musculus [5] = test: In Vivo effect for the hypolipidemic activity on Acetyl-coenzyme A synthetase in CF1 mice after 16 days of oral administration at a dose of 10 mg/kg; format: functional; method in brief: as §2
Mus musculus [6] = test: Compound was evaluated for the hypolipidemic activity in CF1 male mice at a dose of 10 mg/kg orally for Serum triglyceride at 16th day; format: functional; conditions: route oral
Method in brief: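 CF1 male mice received the agent orally in 1% CMC at 10–60 mg/kg per day. Tail-vein blood was taken on days 9 and 16. Serum cholesterol was measured by modified Liebermann–Burchard on duplicate 25-µL samples, and serum triglyceride on day 16 in duplicate 50-µL samples. Values are % of vehicle control, mean ± SD, N = 6; Student's t test.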

Rattus norvegicus [7] = test: Compound was evaluated for the hypolipidemic activity at 20 mg/kg per day orally for 14 days on phospholipids content in rat HDL; format: functional; conditions: route oral; method in brief: as §1
[8] = target: Acetyl-coenzyme A synthetase, cytoplasmic (Mus musculus) (UniProt Q9QXG4); test: In Vivo effect for the hypolipidemic activity on Acetyl-coenzyme A synthetase in CF1 mice after 16 days of oral administration at a dose of 20 mg/kg; format: functional, organism-based; set-up: dose 20 mg/kg; method in brief: as §2
Sequence of Acetyl-coenzyme A synthetase, cytoplasmic (Mus musculus) (Q9QXG4 whole entry): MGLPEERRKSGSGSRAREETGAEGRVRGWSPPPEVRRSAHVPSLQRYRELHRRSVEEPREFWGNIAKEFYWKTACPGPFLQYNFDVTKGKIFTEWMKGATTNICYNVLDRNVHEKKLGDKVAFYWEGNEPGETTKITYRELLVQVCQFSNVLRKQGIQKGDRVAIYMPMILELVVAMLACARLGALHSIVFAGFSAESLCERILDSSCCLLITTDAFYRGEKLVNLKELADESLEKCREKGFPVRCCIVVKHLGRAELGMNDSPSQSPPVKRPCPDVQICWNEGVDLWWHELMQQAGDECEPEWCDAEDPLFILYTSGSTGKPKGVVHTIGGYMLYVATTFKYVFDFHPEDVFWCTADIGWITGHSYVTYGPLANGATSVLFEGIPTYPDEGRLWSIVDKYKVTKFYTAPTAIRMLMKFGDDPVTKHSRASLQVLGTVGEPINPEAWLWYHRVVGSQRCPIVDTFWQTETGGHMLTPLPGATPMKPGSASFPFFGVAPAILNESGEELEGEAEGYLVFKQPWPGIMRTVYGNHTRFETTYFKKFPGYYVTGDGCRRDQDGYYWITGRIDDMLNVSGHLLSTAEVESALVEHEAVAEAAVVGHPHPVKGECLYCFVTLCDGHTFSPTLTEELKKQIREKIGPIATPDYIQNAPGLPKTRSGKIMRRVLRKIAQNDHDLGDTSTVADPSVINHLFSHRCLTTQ

Rattus norvegicus [9] = test: Compound was evaluated for the hypolipidemic activity at 20 mg/kg per day orally for 14 days on neutral lipids content in rat small intestine.; format: functional; conditions: route oral; method in brief: as §3

Q: How did the Control (Rattus norvegicus [1]) turn out when `COc1ccc(C2C(=O)c3ccccc3C2=O)cc1` [ANISINDIONE] was run?
A: 99%

Q: What about the Control [2] of the same compound?
A: 43%

Q: And the Control [3]?
A: 116%

Q: And the Control (Rattus norvegicus [4])?
A: 37%

Q: And the Control (Mus musculus [5])?
A: 83%

Q: And the Control (Mus musculus [6])?
A: 64%

Q: And the Control (Rattus norvegicus [7])?
A: 87%

Q: And the Control [8]?
A: 72%

Q: What about the Control (Rattus norvegicus [9]) of the same compound?
A: 95%
